Measurements taken from ChEMBL document CHEMBL5653631, “A Potent and Selective ULK1 Inhibitor Suppresses Autophagy and Sensitizes Cancer Cells to Nutrient Stress” (iScience, 2018).
Blank lines part the entries; values can stand above or below the molecule they belong to.

Legend:
[1] = molecular target: Protein kinase C eta type (Homo sapiens) (UniProt P24723); test: Inhibition of human recombinant PKCH at 500 nM in presence of ATP by radiometric assay relative to control
[2] = molecular target: Tyrosine-protein kinase JAK1 (Homo sapiens) (UniProt P23458); test: Inhibition of human recombinant JAK1 at 500 nM in presence of ATP by radiometric assay relative to control
[3] = molecular target: Serine/threonine-protein kinase WNK2 (Homo sapiens) (UniProt Q9Y3S1); test: Inhibition of human recombinant Wnk2 at 500 nM related to control ULK1
[4] = molecular target: Leucine-rich repeat serine/threonine-protein kinase 2 (Homo sapiens) (UniProt Q5S007); test: Inhibition of human recombinant LRRK2 at 500 nM related to control ULK1
[5] = molecular target: Cyclin-dependent kinase 3 (Homo sapiens) (UniProt Q00526); test: Inhibition of human recombinant CDK3 at 500 nM related to control ULK1
Chain of Cyclin-dependent kinase 3 (Homo sapiens) (Q00526 whole entry, looked up): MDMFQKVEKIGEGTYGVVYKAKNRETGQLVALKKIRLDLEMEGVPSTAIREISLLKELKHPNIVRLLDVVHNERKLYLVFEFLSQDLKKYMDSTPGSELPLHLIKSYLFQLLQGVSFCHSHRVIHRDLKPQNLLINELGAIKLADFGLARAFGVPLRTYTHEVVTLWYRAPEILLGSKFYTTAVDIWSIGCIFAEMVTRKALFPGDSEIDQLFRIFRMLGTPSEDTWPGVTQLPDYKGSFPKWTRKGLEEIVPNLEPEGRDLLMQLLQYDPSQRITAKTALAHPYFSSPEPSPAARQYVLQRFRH

[6] = molecular target: T1, Activin receptor type-1 (Homo sapiens) (UniProt Q04771); test: Inhibition of human recombinant ALK2 at 500 nM in presence of ATP by radiometric assay relative to control
T1 sequence (whole entry): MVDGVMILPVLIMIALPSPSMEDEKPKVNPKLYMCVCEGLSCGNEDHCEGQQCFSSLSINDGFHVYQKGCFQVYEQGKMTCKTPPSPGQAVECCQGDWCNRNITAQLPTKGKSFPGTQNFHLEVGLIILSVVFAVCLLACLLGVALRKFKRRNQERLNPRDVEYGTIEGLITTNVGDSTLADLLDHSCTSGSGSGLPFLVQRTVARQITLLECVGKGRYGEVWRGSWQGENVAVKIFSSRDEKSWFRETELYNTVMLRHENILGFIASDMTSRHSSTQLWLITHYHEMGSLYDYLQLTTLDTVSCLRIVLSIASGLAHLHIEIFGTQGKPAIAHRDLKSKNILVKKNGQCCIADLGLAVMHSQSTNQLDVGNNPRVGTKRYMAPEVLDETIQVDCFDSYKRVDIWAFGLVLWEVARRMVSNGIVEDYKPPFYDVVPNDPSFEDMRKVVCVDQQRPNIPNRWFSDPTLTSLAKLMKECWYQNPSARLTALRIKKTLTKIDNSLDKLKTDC
Summary of the method: (§1)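 Panel of 327 recombinant human kinases, each assayed in vitro by radiometric activity assay in duplicate at a single inhibitor concentration per compound, chosen with reference to its ULK1 inhibition. Activity remaining was expressed as percent of vehicle control, and percent inhibition was calculated as 100 minus percent activity remaining.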

[7] = molecular target: Serine/threonine-protein kinase NIM1 (Homo sapiens) (UniProt Q8IY84); test: Inhibition of human recombinant NIM1 at 500 nM in presence of ATP by radiometric assay relative to control
Chain of Serine/threonine-protein kinase NIM1 (Homo sapiens) (Q8IY84 whole entry): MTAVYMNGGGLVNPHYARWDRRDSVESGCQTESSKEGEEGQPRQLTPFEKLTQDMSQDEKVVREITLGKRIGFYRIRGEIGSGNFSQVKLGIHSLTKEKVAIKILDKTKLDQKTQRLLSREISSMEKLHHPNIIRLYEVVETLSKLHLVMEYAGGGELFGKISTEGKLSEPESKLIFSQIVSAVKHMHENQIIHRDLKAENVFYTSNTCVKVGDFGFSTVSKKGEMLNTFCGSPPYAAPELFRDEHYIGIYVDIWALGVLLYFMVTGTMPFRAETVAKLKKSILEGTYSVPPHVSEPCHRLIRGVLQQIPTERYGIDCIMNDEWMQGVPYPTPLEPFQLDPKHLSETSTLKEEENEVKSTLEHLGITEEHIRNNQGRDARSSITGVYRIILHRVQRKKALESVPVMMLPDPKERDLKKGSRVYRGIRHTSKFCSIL

[8] = molecular target: Activin receptor type-1-like (Homo sapiens) (UniProt P37023); test: Inhibition of human recombinant ALK1 at 500 nM related to control ULK1; summary of the method: as §1
Chain of Activin receptor type-1-like (Homo sapiens) (P37023 whole entry): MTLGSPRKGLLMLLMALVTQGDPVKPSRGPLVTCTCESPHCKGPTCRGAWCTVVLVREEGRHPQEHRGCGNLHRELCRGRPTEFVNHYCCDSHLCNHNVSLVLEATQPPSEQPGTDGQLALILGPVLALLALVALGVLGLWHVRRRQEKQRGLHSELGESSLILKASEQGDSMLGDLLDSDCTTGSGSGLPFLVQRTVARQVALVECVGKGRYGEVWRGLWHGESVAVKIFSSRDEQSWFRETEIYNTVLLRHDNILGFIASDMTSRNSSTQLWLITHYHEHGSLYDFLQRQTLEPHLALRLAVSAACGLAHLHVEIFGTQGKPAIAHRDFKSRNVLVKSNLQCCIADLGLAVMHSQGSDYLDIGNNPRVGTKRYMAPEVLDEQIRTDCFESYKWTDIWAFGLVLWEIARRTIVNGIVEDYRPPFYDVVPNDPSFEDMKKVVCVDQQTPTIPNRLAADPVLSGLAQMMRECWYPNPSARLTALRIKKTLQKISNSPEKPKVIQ

[9] = molecular target: T2, Protein kinase C zeta type (Homo sapiens) (UniProt Q05513); test: Inhibition of human recombinant PKCz at 15 nM in presence of ATP by radiometric assay relative to control
T2 sequence (whole entry): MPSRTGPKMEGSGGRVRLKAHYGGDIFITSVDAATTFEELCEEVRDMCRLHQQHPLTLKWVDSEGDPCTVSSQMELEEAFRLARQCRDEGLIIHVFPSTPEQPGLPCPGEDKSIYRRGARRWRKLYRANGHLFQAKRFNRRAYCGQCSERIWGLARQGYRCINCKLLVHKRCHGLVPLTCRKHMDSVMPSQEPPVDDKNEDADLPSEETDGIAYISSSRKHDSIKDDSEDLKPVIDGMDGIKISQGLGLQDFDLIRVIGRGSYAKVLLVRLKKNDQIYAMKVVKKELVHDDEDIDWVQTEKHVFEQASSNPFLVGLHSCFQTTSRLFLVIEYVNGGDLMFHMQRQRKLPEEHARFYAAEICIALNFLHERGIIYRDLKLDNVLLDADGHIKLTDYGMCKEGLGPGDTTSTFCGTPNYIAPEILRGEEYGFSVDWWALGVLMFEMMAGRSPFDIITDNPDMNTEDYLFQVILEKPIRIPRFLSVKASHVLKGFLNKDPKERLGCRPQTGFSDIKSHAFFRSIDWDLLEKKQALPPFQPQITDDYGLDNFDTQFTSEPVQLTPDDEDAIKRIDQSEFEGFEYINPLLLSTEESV

[10] = molecular target: cAMP-dependent protein kinase catalytic subunit beta (Homo sapiens) (UniProt P22694); test: Inhibition of human recombinant PKACbeta at 15 nM related to control ULK1
[11] = molecular target: T3, NUAK family SNF1-like kinase 2 (Homo sapiens) (UniProt Q9H093); test: Inhibition of human recombinant NuaK2 at 15 nM related to control ULK1
T3 sequence (whole entry): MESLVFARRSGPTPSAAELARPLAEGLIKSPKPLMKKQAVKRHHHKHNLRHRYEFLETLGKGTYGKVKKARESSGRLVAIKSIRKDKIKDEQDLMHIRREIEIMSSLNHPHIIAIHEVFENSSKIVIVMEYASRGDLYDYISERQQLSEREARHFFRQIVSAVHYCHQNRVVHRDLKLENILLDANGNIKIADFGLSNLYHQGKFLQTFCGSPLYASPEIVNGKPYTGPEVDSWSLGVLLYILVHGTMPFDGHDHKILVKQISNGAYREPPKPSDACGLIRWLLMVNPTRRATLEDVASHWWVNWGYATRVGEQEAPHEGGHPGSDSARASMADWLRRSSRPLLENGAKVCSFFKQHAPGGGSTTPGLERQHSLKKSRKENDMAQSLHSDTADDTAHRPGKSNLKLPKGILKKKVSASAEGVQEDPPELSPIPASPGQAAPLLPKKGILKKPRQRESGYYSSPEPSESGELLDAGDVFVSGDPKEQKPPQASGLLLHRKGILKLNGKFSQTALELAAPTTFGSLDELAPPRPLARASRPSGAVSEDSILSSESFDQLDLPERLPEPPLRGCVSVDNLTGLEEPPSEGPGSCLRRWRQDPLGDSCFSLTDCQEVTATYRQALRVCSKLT

[12] = molecular target: Activin receptor type-1-like (Homo sapiens) (UniProt P37023); test: Inhibition of human recombinant ALK1 at 15 nM related to control ULK1; summary of the method: as §1
[13] = molecular target: Vascular endothelial growth factor receptor 2 (Homo sapiens) (UniProt P35968); test: Inhibition of human recombinant KDR at 40 nM in presence of ATP by radiometric assay relative to control
Chain of Vascular endothelial growth factor receptor 2 (Homo sapiens) (P35968 whole entry): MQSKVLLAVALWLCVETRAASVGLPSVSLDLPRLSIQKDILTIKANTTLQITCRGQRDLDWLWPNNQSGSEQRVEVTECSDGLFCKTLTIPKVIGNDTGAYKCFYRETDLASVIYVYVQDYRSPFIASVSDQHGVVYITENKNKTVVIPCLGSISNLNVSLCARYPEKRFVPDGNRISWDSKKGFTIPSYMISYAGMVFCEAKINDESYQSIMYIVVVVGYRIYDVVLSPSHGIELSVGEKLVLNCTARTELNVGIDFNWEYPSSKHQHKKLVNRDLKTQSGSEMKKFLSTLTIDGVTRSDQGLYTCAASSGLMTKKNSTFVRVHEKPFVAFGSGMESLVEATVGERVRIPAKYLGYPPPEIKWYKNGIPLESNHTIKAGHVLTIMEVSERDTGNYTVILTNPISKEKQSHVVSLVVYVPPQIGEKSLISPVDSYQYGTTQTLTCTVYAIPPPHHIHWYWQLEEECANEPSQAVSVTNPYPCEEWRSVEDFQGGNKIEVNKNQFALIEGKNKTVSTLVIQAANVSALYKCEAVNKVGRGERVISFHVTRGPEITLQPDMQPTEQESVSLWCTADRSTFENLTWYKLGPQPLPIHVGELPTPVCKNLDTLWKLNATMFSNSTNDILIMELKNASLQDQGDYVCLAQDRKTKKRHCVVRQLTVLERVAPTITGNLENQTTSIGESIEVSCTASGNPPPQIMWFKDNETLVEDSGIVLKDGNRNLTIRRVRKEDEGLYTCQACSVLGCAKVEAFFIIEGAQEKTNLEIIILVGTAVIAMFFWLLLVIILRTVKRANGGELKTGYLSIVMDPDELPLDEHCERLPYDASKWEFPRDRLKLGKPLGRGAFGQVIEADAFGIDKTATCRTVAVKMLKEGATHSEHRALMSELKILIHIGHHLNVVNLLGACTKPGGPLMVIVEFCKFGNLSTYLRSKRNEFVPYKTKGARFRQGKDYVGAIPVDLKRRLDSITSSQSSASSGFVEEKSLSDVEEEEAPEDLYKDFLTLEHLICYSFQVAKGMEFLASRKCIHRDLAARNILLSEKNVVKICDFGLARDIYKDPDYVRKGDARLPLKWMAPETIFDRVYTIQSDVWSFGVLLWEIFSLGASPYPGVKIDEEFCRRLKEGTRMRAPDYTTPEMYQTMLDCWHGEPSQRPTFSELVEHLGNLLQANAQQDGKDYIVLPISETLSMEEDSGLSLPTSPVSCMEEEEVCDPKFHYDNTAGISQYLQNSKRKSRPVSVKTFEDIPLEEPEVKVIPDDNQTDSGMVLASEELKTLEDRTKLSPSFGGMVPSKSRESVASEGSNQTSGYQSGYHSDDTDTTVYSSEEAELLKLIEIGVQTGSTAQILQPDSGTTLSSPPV

[14] = molecular target: Tau-tubulin kinase 1 (Homo sapiens) (UniProt Q5TCY1); test: Inhibition of human recombinant TTBK1 at 40 nM in presence of ATP by radiometric assay relative to control
[15] = molecular target: Serine/threonine-protein kinase MARK1 (Homo sapiens) (UniProt Q9P0L2); test: Inhibition of human recombinant MARK1 at 40 nM in presence of ATP by radiometric assay relative to control
Chain of Serine/threonine-protein kinase MARK1 (Homo sapiens) (Q9P0L2 whole entry, looked up): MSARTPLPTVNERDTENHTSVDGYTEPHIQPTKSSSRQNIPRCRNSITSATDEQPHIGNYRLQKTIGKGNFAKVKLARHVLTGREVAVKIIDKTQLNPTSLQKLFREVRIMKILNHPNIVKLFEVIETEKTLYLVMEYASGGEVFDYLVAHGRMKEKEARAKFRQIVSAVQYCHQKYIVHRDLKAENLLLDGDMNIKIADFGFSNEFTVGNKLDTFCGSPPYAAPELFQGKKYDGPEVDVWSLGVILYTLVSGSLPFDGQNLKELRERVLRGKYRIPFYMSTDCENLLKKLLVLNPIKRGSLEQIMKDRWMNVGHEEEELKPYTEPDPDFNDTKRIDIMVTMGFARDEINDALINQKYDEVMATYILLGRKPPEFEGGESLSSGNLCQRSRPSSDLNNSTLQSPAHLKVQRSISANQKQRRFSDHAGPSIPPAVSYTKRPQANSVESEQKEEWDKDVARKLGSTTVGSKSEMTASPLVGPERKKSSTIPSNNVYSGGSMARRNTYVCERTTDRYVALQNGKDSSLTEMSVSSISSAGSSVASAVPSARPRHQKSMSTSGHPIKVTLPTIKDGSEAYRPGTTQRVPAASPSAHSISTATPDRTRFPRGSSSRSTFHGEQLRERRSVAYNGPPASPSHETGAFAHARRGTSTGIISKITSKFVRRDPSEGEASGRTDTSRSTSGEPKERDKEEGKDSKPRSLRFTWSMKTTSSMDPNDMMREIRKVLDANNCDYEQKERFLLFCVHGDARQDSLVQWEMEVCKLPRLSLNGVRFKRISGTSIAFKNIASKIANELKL

[16] = molecular target: Dual specificity protein kinase CLK4 (Homo sapiens) (UniProt Q9HAZ1); test: Inhibition of human recombinant CLK4 at 40 nM in presence of ATP by radiometric assay relative to control
Chain of Dual specificity protein kinase CLK4 (Homo sapiens) (Q9HAZ1 whole entry, looked up): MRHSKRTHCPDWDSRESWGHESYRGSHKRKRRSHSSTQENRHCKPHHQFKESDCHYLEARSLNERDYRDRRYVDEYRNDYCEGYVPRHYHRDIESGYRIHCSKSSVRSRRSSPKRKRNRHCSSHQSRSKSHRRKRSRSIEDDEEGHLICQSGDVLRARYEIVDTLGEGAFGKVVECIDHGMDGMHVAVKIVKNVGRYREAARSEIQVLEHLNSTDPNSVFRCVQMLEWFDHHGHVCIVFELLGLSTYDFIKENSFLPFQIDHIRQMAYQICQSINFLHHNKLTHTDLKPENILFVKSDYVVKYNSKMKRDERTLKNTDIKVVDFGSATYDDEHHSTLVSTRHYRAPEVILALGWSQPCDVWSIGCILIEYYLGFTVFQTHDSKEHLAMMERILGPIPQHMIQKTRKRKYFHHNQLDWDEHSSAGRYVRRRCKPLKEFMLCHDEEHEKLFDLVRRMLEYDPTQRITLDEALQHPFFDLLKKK

Chain of Protein kinase C eta type (Homo sapiens) (P24723 whole entry): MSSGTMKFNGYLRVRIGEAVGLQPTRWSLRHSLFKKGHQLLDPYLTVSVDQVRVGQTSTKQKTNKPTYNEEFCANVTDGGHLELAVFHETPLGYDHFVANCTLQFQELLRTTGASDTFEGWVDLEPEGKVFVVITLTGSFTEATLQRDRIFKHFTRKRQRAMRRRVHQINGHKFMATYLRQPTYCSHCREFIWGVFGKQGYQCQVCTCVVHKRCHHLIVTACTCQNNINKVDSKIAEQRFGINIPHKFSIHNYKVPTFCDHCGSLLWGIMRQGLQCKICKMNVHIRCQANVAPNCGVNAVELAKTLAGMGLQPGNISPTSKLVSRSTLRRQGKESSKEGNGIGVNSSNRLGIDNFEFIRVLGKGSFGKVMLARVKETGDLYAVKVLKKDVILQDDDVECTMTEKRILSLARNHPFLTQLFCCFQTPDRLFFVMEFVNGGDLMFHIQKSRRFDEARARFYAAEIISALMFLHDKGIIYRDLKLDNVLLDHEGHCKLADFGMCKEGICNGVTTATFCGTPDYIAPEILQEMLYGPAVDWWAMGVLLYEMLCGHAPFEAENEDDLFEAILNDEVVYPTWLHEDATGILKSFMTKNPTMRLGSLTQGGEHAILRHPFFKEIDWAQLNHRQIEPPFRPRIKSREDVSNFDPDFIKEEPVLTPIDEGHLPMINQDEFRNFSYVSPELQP

inhibition [1]: 7%
inhibition [2]: 39%
fold change (FC) [3]: 0.01
fold change (FC) [4]: 0.47
fold change (FC) [5]: 0.01
inhibition [6]: 46%
inhibition [7]: 0%
fold change (FC) [8]: 0
Structure (SMILES): CNC(=O)c1ccccc1Oc1nc(Nc2cc(OC)c(OC)c(OC)c2)ncc1Br

inhibition [9]: 0%
fold change (FC) [10]: 0
fold change (FC) [11]: 0.2
fold change (FC) [12]: 0.08
Structure (SMILES): CC(C)[C@H](NC(=O)c1cc(-c2cnn3cc(-c4ccc(OCCN5CCCCC5)cc4)cnc23)cs1)C(F)(F)F

inhibition [13]: 5%
inhibition [14]: 0%
inhibition [15]: 29%
inhibition [16]: 52%
Structure (SMILES): O=C(N[C@@H](C1CC1)C(F)(F)F)c1cc(-c2cnn3cc(-c4ccc(F)cc4)cnc23)cs1
